These results are taken from ChEMBL document CHEMBL1152458, “Voriconazole inhibits melanization in Cryptococcus neoformans” (2007).

Structures are written as SMILES. ≈ marks a conversion by molar mass, not a printed value. Calls of active or inactive are those of the source.

For assay [1], the system named is Cryptococcus neoformans. Nature of the assay: Inhibition of melanin formation in Cryptococcus neoformans ATCC 24067 at =<0.5 times MIC after 10 days by plating assay. It counts as functional, organism-based. The procedure, abridged:
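Strain 24067 yeast grown on minimal-medium agar plates containing 1 mM L-dopa, with or without drug, 10 days at 30°C. Read-out was visual dark pigmentation of colonies and of surrounding agar from secreted laccase. Plates run in triplicate, experiment performed twice.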

Assay [2] has as its system Cryptococcus neoformans. Nature of the assay: Antifungal activity against Cryptococcus neoformans ATCC 24067 after 72 hrs by NCCLS M27A method. It counts as functional. As to conditions: ATCC 24067, 72 h.
Assay [3] relates to Cryptococcus neoformans. Description: Inhibition of melanin formation in Cryptococcus neoformans ATCC 24067 at 0.25 times MIC coincubated with L-dopa for 7 days by dry-weight measurement. It counts as functional. The arrangement: scale not given: the % may be the effect or the level left. A digest of the protocol:
(§1)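 5 x 10^4 yeasts grown in 50 ml minimal medium + 1 mM L-dopa ± drug (0.25 or 0.5 MIC) at 30°C, 150 rpm, for 7 days. Melanin "ghosts" were isolated by cell-wall lysing enzymes (10 mg/ml, overnight 30°C), proteinase K (1 mg/ml, SDS buffer pH 7.8, 37°C overnight) and boiling 6 M HCl for 1 h. They were then lyophilized and weighed.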

In assay [4] the test system is Cryptococcus neoformans. Nature of the assay: Inhibition of melanin formation in Cryptococcus neoformans ATCC 24067 at 0.5 times MIC coincubated with L-dopa for 7 days by dry-weight measurement. It counts as functional. Also noted: scale not given: the % may be the effect or the level left. The procedure, abridged:
as §1

The test system of assay [5] is Cryptococcus neoformans. Description: Reduction in LAC1 gene expression in Cryptococcus neoformans ATCC 24067 at 0.25 to 0.5 times MIC after 7 days by qRT-PCR relative to control. It counts as functional. A digest of the protocol:
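Cells grown 7 days at 30°C on foil-covered minimal-medium agar + 1 mM L-dopa ± drug (0.25 or 0.5 MIC). Total RNA was DNase-treated and reverse transcribed, then LAC1 was measured by real-time PCR (40 cycles, 55°C annealing) with melting curve. Expression was normalized to ACT1 using the threshold-cycle method.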

The subject of assay [6] is Cryptococcus neoformans. Nature of the assay: Inhibition of intact recombinant Cryptococcus neoformans ATCC 24067 laccase-mediated ABTS oxidation at 0.5 times MIC after 2 hrs. The procedure, abridged: (§2)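 Yeasts grown 72 h at 30°C in asparagine medium with glucose, then 36 h without glucose. Intact cells were used at 1 x 10^8/ml in PBS ± voriconazole. Alternatively, bead-beaten cytoplasmic extracts in 0.1 M Na2HPO4 with protease inhibitor were used. ABTS 1 mM final, 30°C for 2 h; cells removed and A420 read against a no-ABTS baseline. Rhus laccase (1 U/ml) served as positive control. Run twice.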

For assay [7], the system named is Toxicodendron vernicifluum. Description: Inhibition of cytoplasmic extract of recombinant Rhus vernificera laccase-mediated ABTS oxidation at 0.5 times MIC after 2 hrs. A digest of the protocol:
as §2

In assay [8] the test system is Cryptococcus neoformans. Nature of the assay: Increase in phagocytosis of Cryptococcus neoformans ATCC 24067 by mouse J774.16 cells at 0.25 to 0.5 times MIC. It counts as functional, organism-based. The procedure, abridged: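 Yeasts (5 x 10^4 in 25 ml minimal medium + 1 mM L-dopa, 0.25 or 0.5 MIC drug, 30°C, 150 rpm) sampled on days 3, 5 and 7. They were PBS-washed and added 1:1 to J774.16 macrophages with 10 µg/ml mAb 18B7 for 2 h at 37°C. Monolayers were washed, methanol-fixed and Giemsa-stained. Index is internalized yeasts per macrophage, from 3 wells × 3 fields (~100 macrophages each) at x400.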

For assay [9], the system named is Toxicodendron vernicifluum. Nature of the assay: Inhibition of Rhus vernificera recombinant laccase-mediated ABTS oxidation. The procedure, abridged:
(§3)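 Commercial Rhus vernificera laccase incubated with voriconazole, varying concentrations of either enzyme or drug, in PBS. ABTS 1 mM final, 30°C for 2 h, with absorbance read at 420 nm.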

The subject of assay [10] is Toxicodendron vernicifluum. Nature of the assay: Inhibition of recombinant Rhus vernificera laccase-mediated ABTS oxidation measured as inhibition activity with respect to decrease in enzyme concentration from 1 to 0.001 U/mL at 1 ug/ml. A digest of the protocol:
as §3

For assay [11], the system named is Cryptococcus neoformans. Nature of the assay: Antifungal activity against Cryptococcus neoformans ATCC 24067 assessed as effect on growth rate at 0.25 to 0.5 times MIC. It counts as functional, organism-based. The procedure, abridged:
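C. neoformans 24067 grown at 30°C in minimal medium with L-dopa, with drug at several sub-MIC levels up to 0.5 MIC. Inoculum was 5 x 10^4 cells in 50 ml per concentration, with growth followed over time.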

For the molecule `C[C@@H]1[C@H](O)[C@@H](C)/C=C/C=C/C=C/C=C/C=C/C=C/C=C/[C@H](O[C@@H]2O[C@H](C)[C@@H](O)[C@H](N)[C@@H]2O)C[C@@H]2O[C@](O)(C[C@@H](O)C[C@@H](O)[C@H](O)CC[C@@H](O)C[C@@H](O)CC(=O)O[C@H]1C)C[C@H](O)[C@H]2C(=O)O` [AMPHOTERICIN B], the outcome in the assay on Cryptococcus neoformans [1] was inactive. In the assay on Cryptococcus neoformans [2], this molecule registered a minimal inhibitory concentration (MIC) of 0.125 µg/mL (≈ 0.135 µM).

`CC[C@H](C)C[C@H](C)CCCCCCCCC(=O)N[C@H]1C[C@@H](O)[C@@H](NCCN)NC(=O)[C@@H]2[C@@H](O)CCN2C(=O)[C@H]([C@H](O)CCN)NC(=O)[C@H]([C@H](O)[C@@H](O)c2ccc(O)cc2)NC(=O)[C@@H]2C[C@@H](O)CN2C(=O)[C@H]([C@@H](C)O)NC1=O` [CASPOFUNGIN]: the MIC against Cryptococcus neoformans [2] was 8 µg/mL (≈ 7.32 µM).

Regarding `OC(Cn1cncn1)(Cn1cncn1)c1ccc(F)cc1F` [FLUCONAZOLE], the Activity in the assay with Cryptococcus neoformans [3] came out at 2.7%; with Cryptococcus neoformans [4] it was 17.3%. In addition, in the assay on Cryptococcus neoformans [5], the outcome was inactive. The lowest concentration to inhibit growth in the assay with Cryptococcus neoformans [2] (MIC) was 1 µg/mL (≈ 3.27 µM).

In the assay with Cryptococcus neoformans [2], `CCC(C)n1ncn(-c2ccc(N3CCN(c4ccc(OCC5COC(Cn6cncn6)(c6ccc(Cl)cc6Cl)O5)cc4)CC3)cc2)c1=O` (stereo not drawn) [ITRACONAZOLE] came in with an MIC of less than 0.625 µg/mL.

Consider `C[C@@H](c1ncncc1F)[C@](O)(Cn1cncn1)c1ccc(F)cc1F` [VORICONAZOLE], for which the Activity in the assay on Cryptococcus neoformans [3] is 82.1%; in the assay on Cryptococcus neoformans [4] it was 94.5%; in the assay with Cryptococcus neoformans [5], 40%; in [9], “Dose-dependent effect”. Also, the result (in the assay on Cryptococcus neoformans [6]; in assay [7]; in the assay on Cryptococcus neoformans [8]; in assay [10]) was Active. The molecule further returned an MIC in the assay on Cryptococcus neoformans [2] of 0.015 µg/mL (≈ 0.0429 µM). In addition, the outcome with Cryptococcus neoformans [11] was inactive.

In general, MIC refers to the least concentration at which growth counts as inhibited.
